Assay outcomes as filed in PubChem.
TAAR1 antag: human TAAR1 antagonists, primary screen, Fluo-8 calcium fluorescence, CHO RD-HGA16 cells; AID 624466, 2012; 360,000 tested, 1.5% active; antagonist; Trace amine-associated receptor 1 (Homo sapiens), Q96RJ0; inhibition, % at 3 µM;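 active = inhibition above a per-plate cutoff, the mean inhibition of test compounds on that plate plus 3 SD, cut at about 49% in these data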;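 note: 0% = DMSO plus EC80 beta-PEA response and 100% = DMSO alone without agonist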
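test system = CHO RD-HGA16 cells bearing hTAAR1 | replication = singlicate | controls = DMSO-only wells and EC80 β-PEA-stimulated wells | reagent = EC80 β-phenethylamine stimulus | read-out basis = percent inhibition of PEA-evoked calcium signal, max/basal emission ratio | schedule = seeding 17-24 h prior, 75-min 37 °C, 30-min RT dye loading | signal = kinetic Fluo-8 calcium fluorescence measurement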
TAAR1 ag: human TAAR1 agonists, primary screen, Fluo-8 calcium fluorescence, CHO RD-HGA16 cells. Trace amine-associated receptor 1 (Homo sapiens), Q96RJ0. vehicle wells 0%, saturating PEA agonist 100%. activation, % at 3 µM. 360,000 tested, 0.99% active;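 active = activation above the mean activation of all test compounds in the run plus 3 SD, cut at about 38% in these data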
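Test system: RD-HGA16 (CHO) cells co-expressing Gα16 and hTAAR1; dosing: one-point dosing at 3 µM (nominal); timing: 17-24 h seeding, 75 min 37 °C dye, 30 min RT; signal: kinetic Fluo-8 calcium fluorescence; read-out basis: % activation relative to PEA EC100 response; controls: DMSO and PEA EC100; replicates: n 1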
OX1R antag-1: OX1R (HCRTR1) antagonists, primary screen, fluorescence, CHO/OX1R cells, Fluo-8 calcium, orexin A | Orexin/Hypocretin receptor type 1 (Homo sapiens), O43613 | Fluo-8 calcium fluorescence | inhibition, % at 5 µM | 330,000 tested, 0.43% active;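 active = inhibition above its plate's threshold, mean inhibition of all tested compounds on the plate plus 3 SD, cut at about 37% in these data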;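 note: 0% = orexin A challenge wells and 100% = SB-334867-A antagonist wells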
Target sequence (O43613 whole entry, looked up): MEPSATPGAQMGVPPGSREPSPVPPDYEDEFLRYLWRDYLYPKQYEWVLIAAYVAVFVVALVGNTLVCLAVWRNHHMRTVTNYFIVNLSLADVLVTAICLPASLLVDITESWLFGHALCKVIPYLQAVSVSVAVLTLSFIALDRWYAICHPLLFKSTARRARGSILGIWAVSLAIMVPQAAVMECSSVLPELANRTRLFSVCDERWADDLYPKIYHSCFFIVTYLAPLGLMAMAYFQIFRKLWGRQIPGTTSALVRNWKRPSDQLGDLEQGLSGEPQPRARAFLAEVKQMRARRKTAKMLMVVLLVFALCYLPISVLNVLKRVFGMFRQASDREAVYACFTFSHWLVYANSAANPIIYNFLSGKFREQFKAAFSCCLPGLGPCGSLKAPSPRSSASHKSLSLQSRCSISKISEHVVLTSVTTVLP
OX1R antag-2: antagonists of human orexin 1 receptor (OX1R) | OX1R-expressing cells, FRET antagonist read-out | inhibition, % at 6.6 µM | 330,000 tested, 1.8% active | AID 485270, 2010; in the data active = inhibition mostly above about 38%, no sharp cut-off; inactive = mostly below about 40%;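 note: 0% = agonist challenge alone and 100% = reference antagonist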
CHO parental Ca: ATP-evoked calcium signal inhibitors, parental CHO, primary screen, counter-screen for OX1R antagonist project, cell-based, fluorescence, Fluo-8 calcium dye | parental CHO-K1, ATP-induced calcium, Fluo-8 fluorescence | inhibition, % at 5.6 µM | 330,000 tested, 0.63% active | AID 463079, 2010;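 active = inhibition above that plate's mean sample inhibition plus 3 SD, cut at about 26% in these data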;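 note: 0% = ATP-challenged DMSO wells and 100% = DMSO wells without ATP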
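Material: parental CHO cells / Compound: single nominal dose of 5.6 µM per compound / Signal: Fluo-8 fluorescence / Replicates: singlicate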
NTR1 agonist: agonists of human NTR1, primary screen, imaging, U2OS cells, beta-arrestin-GFP, high content. Neurotensin receptor type 1 (Homo sapiens), P30989. NTR1-U2OS beta-arrestin-GFP spot imaging, agonist mode. activation, % at 20 µM. 330,000 tested, 0.17% active. AID 493036, 2011;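 active = activation at or above 40% of the spot to cytoplasm intensity ratio, with at least 20 cells analyzed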;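 note: 0% = DMSO without peptide and 100% = 100 nM NTR1 peptide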
Active calls of the source: *. Only some compounds are listed: those with a hit (about 4% of all), similar ones and a draw of the others.

Screening COc1cccc(C(=O)N2CCC[C@@H]2C(=O)N2CCC[C@@H]2C(=O)NCc2ccccc2)c1 returned TAAR1 antag -29 and TAAR1 ag 1.
O=C(CN1C(=O)c2cccc([N+](=O)[O-])c2C1=O)N1CCN(S(=O)(=O)c2ccccc2)CC1 was read as TAAR1 antag -8, TAAR1 ag 6, OX1R antag-1 24, OX1R antag-2 34*, CHO parental Ca -19 and NTR1 agonist -1.
Screening CCCCC(=O)NC(=S)Nc1cc([N+](=O)[O-])ccc1OC returned TAAR1 antag -42, TAAR1 ag 0, OX1R antag-1 -14, OX1R antag-2 19, CHO parental Ca 41* and NTR1 agonist 2.
Screening c1ccc2oc(-c3ccc4nc[nH]c4c3)nc2c1 returned TAAR1 antag -6, TAAR1 ag 14, OX1R antag-1 15, OX1R antag-2 54, CHO parental Ca -9 and NTR1 agonist 1.
Screening CC(C)=CCCC(C)c1cc(C(=O)NCCc2ccc(O)cc2)c(N)s1 (stereo not given) returned TAAR1 antag -1 and TAAR1 ag 40*.
`Cc1cc(C(=O)N/N=C/c2ccc([N+](=O)[O-])o2)c(C)o1` gave TAAR1 antag -10, TAAR1 ag -1, OX1R antag-1 8, OX1R antag-2 32, CHO parental Ca -5 and NTR1 agonist 0.
For O=[N+]([O-])c1ccc(N2CCOCC2)cc1O the results were TAAR1 antag 6, TAAR1 ag 0, OX1R antag-1 -5, OX1R antag-2 42*, CHO parental Ca -11 and NTR1 agonist 0.
Cc1ccc(NC(=O)COC(=O)CN2C(=O)c3ccccc3C2=O)cc1 was read as TAAR1 antag 11, TAAR1 ag 15, OX1R antag-1 -18, OX1R antag-2 8, CHO parental Ca -6 and NTR1 agonist 5.
O=C(/C=C/c1ccccc1)NC(=O)c1ccccc1O was read as TAAR1 antag -50, TAAR1 ag 3, OX1R antag-1 -24, OX1R antag-2 12, CHO parental Ca 3 and NTR1 agonist 0.
CS(=O)(=O)O/N=C1\CCCCC1c1ccc([N+](=O)[O-])cc1[N+](=O)[O-] (stereo not given) was read as TAAR1 antag 5, TAAR1 ag 0, OX1R antag-1 -3, OX1R antag-2 49*, CHO parental Ca -4 and NTR1 agonist 1.
Cc1cc(C)nc(NS(=O)(=O)c2ccc(NC(=O)COc3ccccc3F)cc2)n1 was read as TAAR1 antag 5, TAAR1 ag 3, OX1R antag-1 -2, OX1R antag-2 1, CHO parental Ca 1 and NTR1 agonist 2.
COc1cccc(N(C(=O)c2snc(C(N)=O)c2N)C(C(=O)NCc2ccccc2)c2ccc(O)cc2)c1 (stereo not given) was read as TAAR1 antag 54*, TAAR1 ag 9, OX1R antag-1 -1, OX1R antag-2 2, CHO parental Ca -2 and NTR1 agonist 2.
Screening O=C1c2ccccc2C(=O)c2c1cccc2N(CCO)CCO returned TAAR1 antag -13, TAAR1 ag 3, OX1R antag-1 -18, OX1R antag-2 59*, CHO parental Ca -10 and NTR1 agonist 0.
For COC(=O)[C@]12C[C@H](CC(=O)N3CCOCC3)C(=O)N(CCC3=CCCCC3)C1=C[C@H](C(C)(C)C)O[C@@H]2C the results were TAAR1 antag -36 and TAAR1 ag 0.
Cc1cc(C(=O)Nc2c(C)nn(Cc3c(Cl)cccc3Cl)c2C)no1 was read as TAAR1 antag -4, TAAR1 ag 13, OX1R antag-1 -8, OX1R antag-2 15, CHO parental Ca -4 and NTR1 agonist 0.
For COC(=O)c1sccc1-c1ccc(C(=O)Nc2cccc(Cl)c2)o1 the results were TAAR1 antag -5, TAAR1 ag 7, OX1R antag-1 13, OX1R antag-2 74*, CHO parental Ca 14 and NTR1 agonist 5.
For CCOC(=O)c1[nH]c(CN2CCN(c3ccc(OC)cc3)CC2)c(C(=O)OCC)c1C the results were TAAR1 antag 7, TAAR1 ag 51*, OX1R antag-1 -13, OX1R antag-2 1, CHO parental Ca -12 and NTR1 agonist 5.
Nc1[nH]c2cc([N+](=O)[O-])ccc2c1-c1ccccn1 was read as TAAR1 antag 69*, TAAR1 ag 19, OX1R antag-1 51*, OX1R antag-2 17, CHO parental Ca 37* and NTR1 agonist -3.
`CCOC(=O)C1=C(C)NC(C)=C(C(=O)OCC)C1c1ccccc1/C=C/C(=O)OC(C)(C)C` gave OX1R antag-1 -57, OX1R antag-2 31, CHO parental Ca 0 and NTR1 agonist 47*.
Screening CCOC(=O)CC1(O)CSc2nc(N)cc(=O)n21 (stereo not given) returned TAAR1 antag -22 and TAAR1 ag 3.
C=CCNc1ccc2c(c1)OC[C@H](CC(C)C)NS2(=O)=O was read as TAAR1 antag -5 and TAAR1 ag 2.
Screening O=C(CN1CCN(c2cccc(Cl)c2)CC1)c1ccc(O)cc1O returned TAAR1 antag -8, TAAR1 ag 14, OX1R antag-1 -4, OX1R antag-2 12, CHO parental Ca 8 and NTR1 agonist 0.
For Oc1ccc(-c2nc3ccccn3c2NCc2ccco2)cc1 the results were TAAR1 antag 52*, TAAR1 ag 19, OX1R antag-1 2, OX1R antag-2 19, CHO parental Ca 3 and NTR1 agonist 1.
Screening COc1ccc(-c2sc3ccc(OC)cc3c2C#CCCO)cc1 returned OX1R antag-1 -1, OX1R antag-2 32, CHO parental Ca -14 and NTR1 agonist 17.
`COC(=O)C(Cc1ccc(OC(=O)c2ccccc2C)cc1)N1Cc2ccccc2C1=O` (stereo not given) gave TAAR1 antag 52*, TAAR1 ag 15, OX1R antag-1 -5, OX1R antag-2 41, CHO parental Ca 29 and NTR1 agonist 3.
O=C(NC(=S)NNS(=O)(=O)c1ccc(Cl)cc1)c1cccnc1 was read as TAAR1 antag 5, TAAR1 ag 4, OX1R antag-1 -21, OX1R antag-2 32, CHO parental Ca 10 and NTR1 agonist 1.
NCC(c1ccc(Cl)cc1Cl)c1c[nH]c2ccccc12 (stereo not given) was read as TAAR1 antag 46, TAAR1 ag 45*, OX1R antag-1 -5, OX1R antag-2 -7, CHO parental Ca 9 and NTR1 agonist 4.
Screening COc1ccc(C=CC(=O)c2c(N)n(C)c(=O)n(C)c2=O)cc1 returned TAAR1 antag -3 and TAAR1 ag 1.
